Source: ChEMBL document CHEMBL1121802, “Imine analogues of tricyclic antidepressants” (1981)

Tests used:
Type in all cases: functional
Mus musculus [1] = experiment: Compound was tested for antidepressant activity by determining the decreased exploratory activity in mice upon oral administration; 12-32
Procedure, shortened: (§1)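 Mice given test drug orally; 30 min later challenged with tetrabenazine (methanesulfonate) 32 mg/kg ip in 0.05 M KCl pH 2.0. Scored 1 h after test drug for exploratory activity and ptosis; ptosis antagonism = lid closure <50% in both eyes exactly 2 s after placing mouse facing observer. ED50 calculated by Thompson method.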

Mus musculus [2] = experiment: The effect on 24-hour mortality in mice following oral administration
Mus musculus [3] = experiment: Effect on pupil dilation was measured in mice upon oral administration
Procedure, shortened: (§2)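 Observed at 0.5, 2, 5 and 24 h for ataxia (abnormal gait/imprecise movement), pupil diameter (dissecting microscope, 20×, micrometer), excitement (spontaneous running/jumping) and electroshock protection (corneal electrodes at 2 and 5 h). ED50 by Thompson method.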

Mus musculus [4] = experiment: The effect on ataxia in mice following oral administration; procedure, shortened: as §2
Mus musculus [5] = experiment: The effect on excitement was measured in mice following oral administration; procedure, shortened: as §2
Mus musculus [6] = experiment: Compound was tested for antidepressant activity by determining the reversal of tetrabenazine-induced ptosis upon oral administration; 7-22; procedure, shortened: as §1
Mus musculus [7] = experiment: The effect on electroshock protection in mice following oral administration; procedure, shortened: as §2
Mus musculus [8] = experiment: Compound was tested for antidepressant activity by determining the reversal of tetrabenazine-induced ptosis upon oral administration; 0.7-1.9; procedure, shortened: as §1
Mus musculus [9] = experiment: Compound was tested for antidepressant activity by determining the decreased exploratory activity in mice upon oral administration; 6.0-12.0; procedure, shortened: as §1
Mus musculus [10] = experiment: Antidepressant activity by determining the reversal of tetrabenazine-induced ptosis upon oral administration; procedure, shortened: as §1
Mus musculus [11] = experiment: Compound was tested for antidepressant activity by determining the decreased exploratory activity in mice upon oral administration; 34-158; procedure, shortened: as §1
Mus musculus [12] = experiment: The effect on ataxia was measured in mice upon ip administration
Mus musculus [13] = experiment: Antidepressant activity by determining the decreased exploratory activity in mice upon oral administration; procedure, shortened: as §1
Mus musculus [14] = experiment: The effect on excitement was measured in mice upon ip administration
Mus musculus [15] = experiment: The effect on 24-hour mortality was measured in mice upon ip administration
Mus musculus [16] = experiment: The effect on electroshock protection was measured in mice upon ip administration
Mus musculus [17] = experiment: Compound was tested for antidepressant activity by determining the reversal of tetrabenazine-induced ptosis upon oral administration; 27-60; procedure, shortened: as §1
Mus musculus [18] = experiment: Compound was tested for antidepressant activity by determining the reversal of tetrabenazine-induced ptosis upon oral administration; 84-110; procedure, shortened: as §1
Mus musculus [19] = experiment: Compound was tested for antidepressant activity by determining the decreased exploratory activity in mice upon oral administration; procedure, shortened: as §1
Mus musculus [20] = experiment: Compound was tested for antidepressant activity by determining the reversal of tetrabenazine-induced ptosis upon oral administration; 22-53; procedure, shortened: as §1
Mus musculus [21] = experiment: Compound was tested for antidepressant activity by determining the reversal of tetrabenazine-induced ptosis upon oral administration; 3.0-12.0; procedure, shortened: as §1
Mus musculus [22] = experiment: Compound was tested for antidepressant activity by determining the reversal of tetrabenazine-induced ptosis upon oral administration; 1.3-2.7; procedure, shortened: as §1
Mus musculus [23] = experiment: Compound was tested for antidepressant activity by determining the decreased exploratory activity in mice upon oral administration; 4.7-17; procedure, shortened: as §1
Mus musculus [24] = experiment: Compound was tested its antidepressant activity by determining the decreased exploratory activity in mice upon oral administration; 1.1-2.1; procedure, shortened: as §1
Mus musculus [25] = experiment: Compound was tested for antidepressant activity by determining the reversal of tetrabenazine-induced ptosis upon oral administration; 0.5-0.9; procedure, shortened: as §1
Mus musculus [26] = experiment: Compound was tested for its antidepressant activity by determining the decreased exploratory activity in mice upon oral administration; 8.1-15.4; procedure, shortened: as §1
Mus musculus [27] = experiment: Compound was tested for antidepressant activity by determining the decreased exploratory activity in mice upon oral administration; 2.7-4.6
Mus musculus [28] = experiment: Compound was tested for antidepressant activity by determining the reversal of tetrabenazine-induced ptosis upon oral administration; 1.1-1.8

| SMILES | ED50 (Mus musculus [2]) | ED50 (Mus musculus [3]) | ED50 (Mus musculus [4]) | ED50 (Mus musculus [5]) | ED50 (Mus musculus [7]) | further results |
| --- | --- | --- | --- | --- | --- | --- |
| CN(C)CC/N=C1\c2ccccc2CNc2ccccc21 | 300 mg/kg | 36 mg/kg | 36 mg/kg | > 324 mg/kg | > 324 mg/kg | ED50 (Mus musculus [1]): 20 mg/kg; ED50 (Mus musculus [6]): 12 mg/kg |
| CCNCCN=C1c2ccccc2C2CC2c2ccccc21 (centres undefined) | 200 mg/kg | 36 mg/kg | 36 mg/kg | > 324 mg/kg | > 324 mg/kg | ED50 (Mus musculus [8]): 1.1 mg/kg; ED50 (Mus musculus [9]): 8.4 mg/kg |
| CN(C)CCN=c1c2ccccc2oc2ccccc12 | 300 mg/kg | > 324 mg/kg | 60 mg/kg | 60 mg/kg | > 324 mg/kg | ED50 (Mus musculus [10]): > 125 mg/kg; ED50 (Mus musculus [11]): 73 mg/kg |
| c1ccc2c(c1)CCc1ccccc1C2=NCCN1CCOCC1 | – | 100 mg/kg | – | – | – | ED50 (Mus musculus [12]): 200 mg/kg; ED50 (Mus musculus [13]): > 125 mg/kg; ED50 (Mus musculus [14]): > 324 mg/kg; ED50 (Mus musculus [15]): 300 mg/kg; ED50 (Mus musculus [10]): > 125 mg/kg; ED50 (Mus musculus [16]): 300 mg/kg |
| CN(C)CC/N=C1\c2ccccc2CS(=O)(=O)c2ccccc21 | > 324 mg/kg | 36 mg/kg | 200 mg/kg | 200 mg/kg | > 324 mg/kg | ED50 (Mus musculus [17]): 40 mg/kg; ED50 (Mus musculus [13]): > 125 mg/kg |
| CN(C)CCCN=c1c2ccccc2sc2ccccc12 | 200 mg/kg | 60 mg/kg | 60 mg/kg | 60 mg/kg | > 324 mg/kg | ED50 (Mus musculus [18]): 96 mg/kg; ED50 (Mus musculus [19]): 125 mg/kg |
| c1ccc2c(c1)C(=NCCN1CCCCC1)c1ccccc1C1CC21 (centres undefined) | 200 mg/kg | > 324 mg/kg | 12 mg/kg | > 324 mg/kg | > 324 mg/kg | ED50 (Mus musculus [13]): > 125 mg/kg; ED50 (Mus musculus [20]): 34 mg/kg |
| CN(C)CC/N=C1\c2ccccc2COc2ccccc21 | 200 mg/kg | 20 mg/kg | 36 mg/kg | > 324 mg/kg | 60 mg/kg | ED50 (Mus musculus [19]): 33 mg/kg; ED50 (Mus musculus [21]): 6 mg/kg |
| CN(C)CCN=C1c2ccccc2CCc2ccccc21 | 100 mg/kg | 20 mg/kg | 20 mg/kg | > 324 mg/kg | 36 mg/kg | ED50 (Mus musculus [22]): 1.9 mg/kg; ED50 (Mus musculus [23]): 9 mg/kg |
| NCCN=C1c2ccccc2C2CC2c2ccccc21 (centres undefined) | 200 mg/kg | 100 mg/kg | 60 mg/kg | > 324 mg/kg | 100 mg/kg | ED50 (Mus musculus [24]): 1.5 mg/kg; ED50 (Mus musculus [25]): 0.7 mg/kg |
| CN(C)CC/N=C1\c2ccccc2CCc2ccc(Cl)cc21 (mixture of isomers) | 100 mg/kg | 36 mg/kg | 20 mg/kg | > 324 mg/kg | 60 mg/kg | ED50 (Mus musculus [26]): 11.2 mg/kg; ED50 (Mus musculus [10]): 4.9 mg/kg |
| CN(C)CCC=C1c2ccccc2CCc2ccccc21 [AMITRIPTYLINE] | 190 mg/kg | 23 mg/kg | 14 mg/kg | > 324 mg/kg | 43 mg/kg | ED50 (Mus musculus [27]): 3.5 mg/kg; ED50 (Mus musculus [28]): 1.4 mg/kg |
